Key:
Aorta [1] = assay: Vasorelaxant activity in rat endothelium-denuded thoracic aortic ring assessed as inhibition of noradrenaline-induced contraction relative to control; format: functional
Method in brief: (§1)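 Isometric tension of isolated rat thoracic aorta rings, endothelium intact or removed, recorded with a force transducer. After stabilization, rings were challenged with […] for 10 min and washed in fresh Krebs solution. This was done three times at 30-min intervals. Endothelial status was confirmed by […] relaxation in the last contraction. Rings were then contracted with NA and given quarter-log cumulative concentrations; EC50 derived.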

Aorta [2] = assay: Vasorelaxant activity in rat endothelium-denuded thoracic aortic ring assessed as inhibition of noradrenaline-induced contraction; format: functional, tissue-based; method in brief: as §1
Aorta [3] = assay: Vasorelaxant activity in rat endothelium-intact thoracic aortic ring assessed as inhibition of noradrenaline-induced contraction; format: functional, tissue-based; method in brief: as §1
Aorta [4] = assay: Vasorelaxant activity in rat endothelium-intact thoracic aortic ring assessed as inhibition of noradrenaline-induced contraction relative to control; format: functional; method in brief: as §1

EC50 (Aorta [2]) [µM] | EC50 (Aorta [3]) [µM] | SMILES | Efficacy (Aorta [1]) [%] | inhibition (Aorta [2]) | Efficacy (Aorta [4]) [%]
178 | 270 | CCOC(=O)c1c(C)[nH]c(=O)c(C#N)c1-c1ccncc1 | 86.4 | Dose-dependent effect | 85.47
12 | 5 | CCOC(=O)c1c(C)[nH]c(=O)c(C#N)c1-c1cccs1 | 99 | Dose-dependent effect | 100
8.2 | 7 | CCOC(=O)c1c(C)[nH]c(=O)c(C#N)c1-c1ccc([N+](=O)[O-])cc1 | 95 | Dose-dependent effect | 98
62 | 85 | CCOC(=O)c1c(C)[nH]c(=O)c(C#N)c1-c1cccc(Cl)c1 | 99 | Dose-dependent effect | 97
– | 0.3 | C[N+](C)(C)CCOC(N)=O.[Cl-] [CARBACHOL] | – | – | 74.06
31 | 22 | CCOC(=O)c1c(C)[nH]c(=O)c(C#N)c1-c1ccco1 | 93 | Dose-dependent effect | 100
3.6 | 4.4 | CCOC(=O)c1c(C)[nH]c(=O)c(C#N)c1-c1ccc([N+](=O)[O-])cc1[N+](=O)[O-] | 99 | Dose-dependent effect | 97

SMILES | EC50 (Aorta [2]) [µM] | EC50 (Aorta [3]) [µM] | Efficacy (Aorta [1]) [%] | inhibition (Aorta [2]) | Efficacy (Aorta [4]) [%]
COC(=O)C1=C(C)NC(C)=C(C(=O)OC)C1c1ccccc1[N+](=O)[O-] [NIFEDIPINE] | 0.03 | – | 97 | – | –
